Article PMC7606739 (FASEB journal : official publication of the Federation of …, 2020)

Key:
[1] = biological target: T1, human 12-LOX (Human ALOX12) (Homo sapiens, UniProt P18054); experiment: biochemical
T1 sequence (P18054 1-663): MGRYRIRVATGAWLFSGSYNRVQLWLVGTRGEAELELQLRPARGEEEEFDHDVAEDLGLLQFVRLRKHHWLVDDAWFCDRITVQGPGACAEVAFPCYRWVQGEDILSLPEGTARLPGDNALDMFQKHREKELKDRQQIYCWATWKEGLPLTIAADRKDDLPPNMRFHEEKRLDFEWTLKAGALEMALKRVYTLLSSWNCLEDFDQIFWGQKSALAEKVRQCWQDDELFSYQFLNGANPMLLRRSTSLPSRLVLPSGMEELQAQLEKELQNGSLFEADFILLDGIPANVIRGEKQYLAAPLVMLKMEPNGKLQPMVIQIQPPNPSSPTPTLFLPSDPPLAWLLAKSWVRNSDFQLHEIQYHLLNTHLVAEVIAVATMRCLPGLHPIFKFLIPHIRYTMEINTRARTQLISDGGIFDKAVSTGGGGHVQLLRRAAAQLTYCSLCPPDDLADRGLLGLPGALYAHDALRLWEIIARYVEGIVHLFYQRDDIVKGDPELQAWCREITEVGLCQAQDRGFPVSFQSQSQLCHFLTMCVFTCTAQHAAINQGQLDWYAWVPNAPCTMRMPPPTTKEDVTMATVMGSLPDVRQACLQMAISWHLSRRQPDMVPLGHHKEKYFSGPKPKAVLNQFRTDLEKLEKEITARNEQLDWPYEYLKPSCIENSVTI

[2] = biological target: T2, zebrafish 12-LOX (zf12-LOX, Alox12) (Danio rerio, UniProt A0ACM8Q0F4); experiment: UV-Vis lipoxygenase rate assay; type: biochemical
T2 sequence (A0ACM8Q0F4 1-670): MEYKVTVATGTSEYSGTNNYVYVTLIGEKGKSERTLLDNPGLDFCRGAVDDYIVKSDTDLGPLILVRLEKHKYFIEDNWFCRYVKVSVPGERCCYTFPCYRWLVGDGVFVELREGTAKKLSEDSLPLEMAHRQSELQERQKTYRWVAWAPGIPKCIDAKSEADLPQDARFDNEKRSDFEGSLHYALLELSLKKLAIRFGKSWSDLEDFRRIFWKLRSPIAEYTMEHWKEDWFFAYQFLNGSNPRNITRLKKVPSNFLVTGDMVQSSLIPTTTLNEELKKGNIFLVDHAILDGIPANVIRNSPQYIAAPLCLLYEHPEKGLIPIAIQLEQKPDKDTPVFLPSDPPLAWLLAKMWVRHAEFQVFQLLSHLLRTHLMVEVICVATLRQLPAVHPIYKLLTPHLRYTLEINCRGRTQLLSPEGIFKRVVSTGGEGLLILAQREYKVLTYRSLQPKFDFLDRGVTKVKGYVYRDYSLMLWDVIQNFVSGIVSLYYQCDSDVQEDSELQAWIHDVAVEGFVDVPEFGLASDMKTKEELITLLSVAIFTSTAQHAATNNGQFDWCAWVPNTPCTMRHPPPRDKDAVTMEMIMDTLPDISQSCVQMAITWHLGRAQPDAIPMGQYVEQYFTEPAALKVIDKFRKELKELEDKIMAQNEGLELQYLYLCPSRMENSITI
In short: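 N-terminal 6xHis-tagged zf12-LOX, expressed from a pFastBac construct, purified on nickel-iminodiacetic acid agarose (>90% pure by SDS-PAGE). Reaction in 25 mM HEPES (pH 8.00), 0.01% Triton X-100, 10 μM arachidonic acid, run as a steady-state kinetic UV-Vis assay. Enzymatic rate measured at six inhibitor concentrations in triplicate; IC50 from a hyperbolic saturation curve fit of rate versus concentration.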

- IC50 [1]: > 50 µM
- IC50 [2]: > 100 µM
SMILES: CNc1oc(-c2cccc3ccccc23)nc1C#N [ML351]
